This assay concerns the target Aminopeptidase N (Plasmodium falciparum (isolate 3D7)) (UniProt O96935). Put plainly: PfM1AAP inhibitors, counter-screen enzyme, dose response, counter-screen for PfM18AAP inhibitor project, biochemical, QFRET fluorogenic substrate, set 3 (AID 624176). The note with it: recombinant PfM1AAP, H-Leu-NHMec fluorogenic cleavage; for inhibition: at 100 µM (top of the series). Summed up:
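Material: purified recombinant Plasmodium falciparum M1 alanyl aminopeptidase (PfM1AAP); Amount: enzyme 5 µg/mL; Replicates: each concentration tested in triplicate; Measure: IC50 from constrained four-parameter fit; Doses: ten concentrations, twofold dilution steps, highest 100 µM; Timing: reaction 90 min, room temperature; Buffer or medium: Tris-HCl pH 7.5 plus CoCl2; Signal: NHMec fluorescence at 370/460 nm.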
(A counterscreen serves to expose hits that act by an unwanted route or on another target.)

Active and inactive are the calls of the source.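 The calls were made as follows: active = inhibition of 30% or more at any tested concentration; inactive = the rest.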

As a reminder, the IC50 is the point on the concentration scale where inhibition reaches its midpoint.

Sequence of Aminopeptidase N (Plasmodium falciparum (isolate 3D7)) (O96935 whole entry, looked up): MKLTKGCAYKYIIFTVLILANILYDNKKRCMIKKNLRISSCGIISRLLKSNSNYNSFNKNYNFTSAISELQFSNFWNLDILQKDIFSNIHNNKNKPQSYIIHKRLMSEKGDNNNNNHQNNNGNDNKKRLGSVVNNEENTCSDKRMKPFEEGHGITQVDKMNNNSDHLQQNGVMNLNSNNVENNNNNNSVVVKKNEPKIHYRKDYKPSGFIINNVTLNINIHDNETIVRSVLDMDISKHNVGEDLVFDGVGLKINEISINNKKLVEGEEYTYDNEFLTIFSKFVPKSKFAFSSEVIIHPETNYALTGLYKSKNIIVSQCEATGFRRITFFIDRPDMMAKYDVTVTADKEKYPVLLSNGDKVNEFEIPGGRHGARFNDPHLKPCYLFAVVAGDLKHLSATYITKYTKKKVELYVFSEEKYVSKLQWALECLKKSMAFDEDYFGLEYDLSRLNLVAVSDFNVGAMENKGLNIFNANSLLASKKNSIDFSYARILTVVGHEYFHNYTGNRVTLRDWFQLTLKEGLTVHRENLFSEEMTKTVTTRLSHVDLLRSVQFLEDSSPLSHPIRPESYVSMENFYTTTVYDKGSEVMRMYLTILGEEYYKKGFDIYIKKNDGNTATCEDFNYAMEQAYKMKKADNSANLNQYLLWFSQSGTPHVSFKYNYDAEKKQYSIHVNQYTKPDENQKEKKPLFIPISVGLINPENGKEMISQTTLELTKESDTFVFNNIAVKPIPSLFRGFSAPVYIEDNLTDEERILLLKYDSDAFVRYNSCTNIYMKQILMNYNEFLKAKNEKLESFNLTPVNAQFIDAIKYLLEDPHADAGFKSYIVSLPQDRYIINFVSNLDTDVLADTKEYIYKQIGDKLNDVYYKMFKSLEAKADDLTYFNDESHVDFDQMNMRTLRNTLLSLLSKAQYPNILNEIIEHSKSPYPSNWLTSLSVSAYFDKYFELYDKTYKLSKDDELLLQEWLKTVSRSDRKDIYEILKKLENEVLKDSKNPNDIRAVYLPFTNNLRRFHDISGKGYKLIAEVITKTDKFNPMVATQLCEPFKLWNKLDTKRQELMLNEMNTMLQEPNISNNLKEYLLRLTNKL

Turning to `COc1cc(Br)c(CCNc2c3ccccc3nc3ccccc23)cc1OC`, the inhibition result was “inactive”.
Take `CN(CCc1ccc(O)c(O)c1)c1ccnc2c(F)cccc12`: the IC50 is 83.2 µM.
In the case of `CCOc1ccc2nccc(NCCc3ccc(OC)c(OC)c3)c2c1`, the inhibition entry was “inactive”.
As for `COc1ccc(CCN(C)c2ccnc3c(F)cccc23)cc1OC`, the inhibition result is “inactive”.
As to `COc1ccc(C2CCN(c3ccnc4ccccc34)C2)cc1OC` (stereo not given), the inhibition result was “inactive”.
Regarding `Oc1ccc(C2CCN(c3ccnc4ccccc34)C2)cc1O` (stereo not given), the IC50 is 47.2 µM.
In the case of `COc1ccc(CCN(C)c2c3ccccc3nc3ccccc23)cc1OC`, the inhibition entry is “inactive”.
On to `Clc1c2c(nc3ccccc13)CCCC2`, for which the inhibition entry was “inactive”.
`Cc1cccc2c(NCCc3ccc(O)c(O)c3)ccnc12`: the 50% inhibitory concentration (IC50) was 105 µM.
For `COc1ccc(CCN(C)c2ccnc3cc(Cl)ccc23)cc1OC`, the inhibition result is “inactive”.
For `Nc1c2ccccc2nc2ccccc12`, the inhibition entry was “inactive”.
For the molecule `CN(CCc1ccc(O)c(O)c1)c1ccnc2cc(Cl)ccc12`, the IC50 is 75.4 µM.
On to `COc1ccc(CCNc2cc(C)nc3ccccc23)cc1OC`, for which the inhibition entry is “inactive”.
The same measure, in the same setting: as for `COc1cc(Br)c(CCNc2c3c(nc4ccccc24)CCCC3)cc1OC`, the entry is “inactive”.
`COc1cc(Br)c(CCNc2ccnc3ccccc23)cc1OC`: the inhibition result is “inactive”.
Regarding `COc1ccc(CCCN(C)c2c3ccccc3nc3ccccc23)cc1OC`, the inhibition entry is “inactive”.
Regarding `Cc1cc(N(C)CCc2ccc(O)c(O)c2)c2ccccc2n1`, the IC50 is 101 µM.
For the molecule `COc1ccc(CCNc2ccnc3c(C)cccc23)cc1OC`, the inhibition entry was “inactive”.
For `COc1ccc(CCNc2c3c(nc4ccc(C)cc24)CCCC3)cc1OC`, the inhibition result was “inactive”.
The same measure, in the same setting: as for `CCOc1ccc2nccc(N(C)CCc3ccc(OC)c(OC)c3)c2c1`, the entry is “inactive”; as for `COc1ccc(CCNc2ccnc3c(F)cccc23)cc1OC`, “inactive”.
For the molecule `COc1ccc(CCN(C)c2ncnc3ccccc23)cc1OC`, the inhibition result was “inactive”.
For the molecule `CN(CCc1ccc(O)c(O)c1)c1ncnc2ccccc12`, the IC50 was 61.3 µM.
Take `COc1ccc(CCNc2ccnc3cc(Cl)ccc23)cc1OC`: the inhibition entry is “inactive”.
For the molecule `Oc1cccc(CCNc2ccnc3ccccc23)c1O`, the IC50 was 56.4 µM.
For the molecule `COc1ccc(CCN(C)c2cc(C)nc3ccccc23)cc1OC`, the inhibition entry is “inactive”.
Take `CCN(CCc1ccc(O)c(O)c1)c1c2ccccc2nc2ccccc12`: the concentration for half-maximal inhibition (IC50) is 101 µM.
As for `COc1ccc(CCNc2ncnc3ccccc23)cc1OC`, the inhibition entry is “inactive”.
For `COc1ccc(C2CCN(c3ccnc4ccccc34)CC2)cc1OC`, the inhibition result was “inactive”.
Regarding `Oc1ccc(C2CCN(c3ccnc4ccccc34)CC2)cc1O`, the IC50 is 74.6 µM.
As to `COc1ccc(CCN(C)c2ccnc3c(C)cccc23)cc1OC`, the inhibition result was “inactive”.
The same measure, in the same setting: as for `COc1ccc(CCCNc2c3c(nc4ccccc24)CCCC3)cc1OC`, the entry is “inactive”.
Take `Oc1ccc(CCNc2ccnc3cc(Cl)ccc23)cc1O`: the IC50 was 74.6 µM.
With `CCN(CCc1ccc(OC)c(OC)c1)c1c2ccccc2nc2ccccc12`, the inhibition entry was “inactive”.
As for `COc1ccc(CCNC(=O)c2cc(C)ccc2N)cc1OC`, the inhibition result was “inactive”.

The values are drawn from PubChem BioAssay AID624176 (Southern Research Specialized Biocontainment Screening …, 2012).
